Experimental findings from ChEMBL document CHEMBL3124871, “Synthesis and pharmacological characterization of 1-benzyl-4-aminoindole-based thyroid hormone receptor β agonists” (Bioorg Med Chem, 2014) are described below.

The subject of one assay is HepG2. The assay is described as follows: Selectivity ratio of EC50 for human recombinant transfected in human HepG2 cells to EC50 for human recombinant TRbeta1 transfected in human HepG2. Type of assay: cell-based.
For a further assay, the system named is CV-1. The assay is described as follows: Selectivity ratio of EC50 for human recombinant transfected in CV-1 cells to EC50 for human recombinant TRbeta1 transfected in CV-1 cells. It is filed as cell-based. An outline of the steps: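 CV-1 monkey kidney cells grown in DMEM with 10% FBS for 24 h at 37 °C and 5% CO2. Transfected (FuGENE) with hTRα1 or hTRβ1 plus a SEAP reporter for 24 h, then exposed to T3 or test compound for 8-10 h. SEAP was read as A405 of p-nitrophenol (pH 9.8, 30 min, RT). EC50 was set against T3 max = 100%; mean of four experiments; α/β ratio of EC50s.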

Assay [1] deals with T1, Thyroid hormone receptor beta (Homo sapiens, UniProt P10828).
T1 sequence (P10828 whole entry): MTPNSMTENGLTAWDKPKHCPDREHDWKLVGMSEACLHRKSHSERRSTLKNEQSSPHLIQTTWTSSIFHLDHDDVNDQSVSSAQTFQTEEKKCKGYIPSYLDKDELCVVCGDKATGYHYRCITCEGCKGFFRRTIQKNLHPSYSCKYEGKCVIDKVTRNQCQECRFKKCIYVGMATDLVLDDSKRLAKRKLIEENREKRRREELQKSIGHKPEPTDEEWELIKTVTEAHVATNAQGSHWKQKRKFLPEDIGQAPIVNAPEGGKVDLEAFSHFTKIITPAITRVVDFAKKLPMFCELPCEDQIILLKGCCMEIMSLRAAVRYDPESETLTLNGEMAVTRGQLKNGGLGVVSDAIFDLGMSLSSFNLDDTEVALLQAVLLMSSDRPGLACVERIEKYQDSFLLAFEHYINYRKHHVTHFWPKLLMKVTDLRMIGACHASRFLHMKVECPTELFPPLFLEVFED
The assay is described as follows: Agonist activity at human recombinant TRbeta1 transfected in human HepG2 cells after 8 to 10 hrs by alkaline phosphatase reporter gene assay. It is filed as cell-based.

Assay [2] deals with T1, Thyroid hormone receptor beta. The assay is described as follows: Agonist activity at human recombinant TRbeta1 transfected in CV-1 cells after 8 to 10 hrs by alkaline phosphatase reporter gene assay. Type of assay: cell-based.
The target is the same in assay [3]. The assay is described as follows: Displacement of [125I]-Triiodothyronine from human recombinant TRbeta1 ligand binding domain after 2 to 3 hrs by beta counting.
For assay [4], the target named is T2, Thyroid hormone receptor alpha (Homo sapiens, UniProt P10827).
T2 sequence (P10827 whole entry): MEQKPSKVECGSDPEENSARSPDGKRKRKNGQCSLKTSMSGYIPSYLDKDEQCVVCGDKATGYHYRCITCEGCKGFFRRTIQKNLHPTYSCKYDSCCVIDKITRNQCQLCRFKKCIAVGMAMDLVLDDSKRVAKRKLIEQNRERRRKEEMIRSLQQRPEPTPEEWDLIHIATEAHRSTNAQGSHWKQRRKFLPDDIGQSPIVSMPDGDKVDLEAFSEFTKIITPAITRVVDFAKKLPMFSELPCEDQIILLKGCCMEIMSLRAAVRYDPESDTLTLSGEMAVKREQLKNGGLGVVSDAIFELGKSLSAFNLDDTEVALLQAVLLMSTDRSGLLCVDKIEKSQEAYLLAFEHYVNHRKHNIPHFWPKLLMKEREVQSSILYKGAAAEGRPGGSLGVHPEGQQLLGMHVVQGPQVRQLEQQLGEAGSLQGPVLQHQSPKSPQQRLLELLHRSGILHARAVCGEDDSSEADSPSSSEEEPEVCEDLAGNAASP
The assay is described as follows: Displacement of [125I]-Triiodothyronine from human recombinant TRalpha1 ligand binding domain after 2 to 3 hrs by beta counting.

Assay [5] addresses T2, Thyroid hormone receptor alpha. The assay is described as follows: Agonist activity at human recombinant TRalpha1 transfected in CV-1 cells after 8 to 10 hrs by alkaline phosphatase reporter gene assay. Type of assay: cell-based.
Assay [6] is filed under the species Homo sapiens. The assay is described as follows: Reduction in triglyceride level in coronary heart disease patient with hyperlipidemia relative to placebo-control. On the set-up: scale not given: the % may be the effect or the level left. Type of assay: functional.
The species entered for assay [7] is Homo sapiens. The assay is described as follows: Reduction in cholesterol level in coronary heart disease patient with hyperlipidemia relative to placebo-control. Type of assay: functional. On the set-up: scale not given: the % may be the effect or the level left.
The species named for assay [8] is Homo sapiens. The assay is described as follows: Reduction in LDL-cholesterol in healthy human at 100 ug qd for 2 weeks. Type of assay: functional. Also on record: scale not given: the % may be the effect or the level left.
For assay [9], the species on record is Homo sapiens. The assay is described as follows: Reduction in LDL-cholesterol in healthy human at 100 ug qd for 1 week. Type of assay: functional. On the set-up: scale not given: the % may be the effect or the level left.

On to `CC(C)c1cc(Cn2ccc3c(NC(=O)C(=O)O)cccc32)ccc1O`, for which the Ratio EC50 in the assay on HepG2 is 2.2; in the assay on CV-1 it was 2.7. Moreover, the EC50 turned out to be 0.55 µM in [1] and 1.9 µM in [2].
For `Cc1cc2c(NC(=O)C(=O)O)cccc2n1Cc1ccc(O)c(C(C)C)c1` the same measures were 1.5, 2.2, 0.11 µM and 0.59 µM.
`Cc1ccc(NC(=O)C(=O)O)c2ccn(Cc3ccc(O)c(C(C)C)c3)c12`: the values for the Ratio EC50 in the assay on HepG2 and with CV-1 were 2.5 and 1.5, respectively. Also, the EC50 was 0.19 µM in assay [1] and 0.5 µM in assay [2]. The IC50 was found to be 0.054 µM in assay [3] and 0.19 µM in assay [4].
For `Cc1c(CC(=O)O)c2ccccc2n1Cc1ccc(O)c(C(C)C)c1`, the Ratio EC50 in the assay with CV-1 came out at 3. Further, the EC50 in assay [2] stood at 0.15 µM; in [5], 0.45 µM.
Turning to `Cc1cc2cc(NC(=O)C(=O)O)ccc2n1Cc1ccc(O)c(C(C)C)c1`, the IC50 came out at 1.5 µM in [3] and 0.23 µM in [4].
With `Cc1c(CCC(=O)O)c2ccccc2n1Cc1ccc(O)c(C(C)C)c1`, the Ratio EC50 in the assay with CV-1 came to 1. In addition, the EC50 in assay [2] stood at 0.037 µM; in assay [5], 0.039 µM. In addition, the IC50 was determined as 0.76 µM in assay [3] and 1.3 µM in [4].
For `Cc1c(CCCC(=O)O)c2ccccc2n1Cc1ccc(O)c(C(C)C)c1` the same measures were 4.8, 0.037 µM, 0.18 µM, 0.29 µM and 3.4 µM.
Take `Cc1c(C(=O)NCC(=O)O)c2ccccc2n1Cc1ccc(O)c(C(C)C)c1`: the IC50 in assay [3] is 1.1 µM; in assay [4], greater than 10 µM.
For the compound `Cc1c(CCCCC(=O)O)c2ccccc2n1Cc1ccc(O)c(C(C)C)c1`, the Ratio EC50 with CV-1 came to 1.6. Also, the values for the EC50 in assay [2] and in assay [5] were 0.062 µM and 0.1 µM, respectively. Moreover, the IC50 in [3] is 1.4 µM; in assay [4] it was greater than 10 µM.
`N[C@H](Cc1cc(I)c(Oc2cc(I)c(O)c(I)c2)c(I)c1)C(=O)[O-].O.[Na+]` [DEXTROTHYROXINE SODIUM]: the Activity in the assay listed under Homo sapiens [6] turned out to be 15%; in the assay listed under Homo sapiens [7] it was 12%.
In the case of `Cc1c(CC(=O)NCC(=O)O)c2ccccc2n1Cc1ccc(O)c(C(C)C)c1`, the IC50 in assay [3] is 0.43 µM; in assay [4] it was 8.2 µM.
For the compound `Cc1cc(OCC(=O)O)cc(C)c1Cc1ccc(O)c(C(C)C)c1` [SOBETIROME], the Activity in the assay listed under Homo sapiens [8] is on record as 41%.
On to `CC(C)c1cc(Oc2c(Br)cc(NC(=O)CC(=O)O)cc2Br)ccc1O` [EPROTIROME], for which, in the assay filed under Homo sapiens [9], the Activity is given as 40%.
